Experimental data taken from ChEMBL document CHEMBL1240333, “Surveying polypeptide and protein domain conformation and association with FlAsH and ReAsH” (Nat Chem Biol, 2007).
Where “and” joins values, the source holds several entries; their conditions need not be identical. Equal entries are not always repeated. Calls of active or inactive are those of the source. No cut-off for these calls is given here. Peptide text beside a SMILES is read from it.

Legend:
HeLa [1] = assay: Binding affinity to eGFP-tagged avian pancreatic polypeptide expressed in human HeLa cells by flow cytometry; format: cell-based
Procedure, shortened: (§1)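 Live HeLa cells transiently expressing eGFP fusions (aPP C-terminal or GCN4 N-terminal to eGFP) or eGFP alone. Stained 30 min with 500 nM ReAsH-EDT2 plus 100 μM EDT in phenol red-free, serum-free DMEM with 2 mM L-glutamine. PBS wash, then 0.75 mM BAL 30 min. Cells trypsinized and run by flow cytometry: eGFP 488 nm laser, 530 ± 15 nm; ReAsH 568 nm laser, 610 ± 10 nm. Mean ReAsH intensity plotted per log unit of eGFP.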

[2] = Binding affinity to alpha helix of avian pancreatic polypeptide by circular dichroism spectroscopy
Procedure, shortened: (§2)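 CD spectra recorded at 25 °C in 10 mM sodium phosphate pH 7.0 with no competing dithiols. Protein at 10 μM (aPP, Zip4) or 20 μM (GCN4, Jun); unmodified peptides and their FlAsH complexes. Three wavelength scans at 50 nm min-1 averaged, buffer-only background subtracted.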

[3] = Binding affinity to avian pancreatic polypeptide containing bipartite tetracysteine motif
Procedure, shortened: (§3)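 Fluorescence titration: 25 nM FlAsH or ReAsH titrated with increasing synthetic peptide or protein domain in 100 mM Tris-HCl pH 7.8 with 3.5 mM TCEP, 1 mM EDT, 1 mM EDTA. Emission read at 530 ± 12.5 nm (FlAsH) or 630 ± 17.5 nm (ReAsH) after reaching equilibrium, tracked over time. Apparent Kd taken from intensity versus concentration. Points are means of ≥3 independent titrations ± s.d.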

[4] = Binding affinity to avian pancreatic polypeptide containing bipartite tetracysteine motif at 25 nM; procedure, shortened: as §3
[5] = Binding affinity to avian pancreatic polypeptide containing bipartite tetracysteine motif at 100 nM; conditions: filed as agonist
HeLa [6] = assay: Binding affinity to eGFP-tagged avian pancreatic polypeptide expressed in human HeLa cells at 100 uM after 30 mins by FRET assay; format: cell-based
HeLa [7] = assay: Binding affinity to eGFP-tagged avian pancreatic polypeptide expressed in human HeLa cells at 500 nM after 10 hrs by FRET assay; format: cell-based
[8] = Binding affinity to tryptophan Zip4 polypeptide W916A mutant containing bipartite tetracysteine motif; procedure, shortened: as §3
[9] = Binding affinity to beta sheet of tryptophan Zip4 polypeptide W916A mutant by circular dichroism spectroscopy; procedure, shortened: as §2
[10] = Binding affinity to avian pancreatic polypeptide F24/Y31P mutant; procedure, shortened: as §3
[11] = Binding affinity to alpha helix of avian pancreatic polypeptide F24/Y31P mutant by circular dichroism spectroscopy; procedure, shortened: as §2
[12] = Binding affinity to c-Jun homodimer L20P mutant containing bipartite tetracysteine motif; procedure, shortened: as §3
[13] = Binding affinity to c-Jun L20P mutant at 25 degC by circular dichroism spectroscopy
HeLa [14] = assay: Binding affinity to eGFP-tagged avian pancreatic polypeptide F24P mutant expressed in human HeLa cells at 100 uM after 30 mins by FRET assay; format: cell-based
[15] = Binding affinity to alpha helix of avian pancreatic polypeptide F24P mutant by circular dichroism spectroscopy; procedure, shortened: as §2
HeLa [16] = assay: Binding affinity to eGFP-tagged avian pancreatic polypeptide F24P mutant expressed in human HeLa cells by flow cytometry; format: cell-based; procedure, shortened: as §1
HeLa [17] = assay: Binding affinity to eGFP-tagged avian pancreatic polypeptide F24P mutant expressed in human HeLa cells at 500 nM after 10 hrs by FRET assay; format: cell-based
[18] = Binding affinity to avian pancreatic polypeptide F24P mutant; procedure, shortened: as §3
[19] = Binding affinity to tryptophan Zip4 polypeptide containing bipartite tetracysteine motif at 100 nM
[20] = Binding affinity to beta sheet structure of tryptophan Zip4 polypeptide by circular dichroism spectroscopy; procedure, shortened: as §2
[21] = Binding affinity to tryptophan Zip4 polypeptide containing bipartite tetracysteine motif at 25 nM; procedure, shortened: as §3
[22] = Binding affinity to tryptophan Zip4 polypeptide containing bipartite tetracysteine motif; procedure, shortened: as §3

Compound: CC[C@H](C)[C@H](NC(=O)[C@H](CC(C)C)NC(=O)[C@H](CC(=O)O)NC(=O)[C@H](CCC(=O)O)NC(=O)[C@@H](NC(=O)[C@@H]1CCCN1C(=O)[C@H](C)NC(=O)[C@H](CC(=O)O)NC(=O)[C@H](CC(=O)O)NC(=O)CNC(=O)[C@@H]1CCCN1C(=O)[C@H](Cc1ccc(O)cc1)NC(=O)[C@@H](NC(=O)[C@@H]1CCCN1C(=O)[C@H](CCC(N)=O)NC(=O)[C@H](CO)NC(=O)[C@@H]1CCCN1C(=O)[C@H](CS)NC(=O)[C@H](CS)NC(=O)[C@H](CC(N)=O)NC(=O)[C@H](CC(C)C)NC(=O)[C@H](Cc1ccccc1)NC(C)=O)[C@H](C)O)C(C)C)C(=O)N[C@@H](CCCNC(=N)N)C(=O)N[C@@H](Cc1ccccc1)C(=O)N[C@@H](Cc1ccc(O)cc1)C(=O)N[C@@H](CC(=O)O)C(=O)N[C@@H](CC(N)=O)C(=O)N[C@@H](CC(C)C)C(=O)N[C@@H](CCC(N)=O)C(=O)N[C@@H](CCC(N)=O)C(=O)N[C@@H](Cc1ccc(O)cc1)C(=O)N[C@@H](CC(C)C)C(=O)N[C@@H](CC(N)=O)C(=O)N[C@H](C(=O)N[C@@H](CS)C(=O)N[C@@H](CS)C(=O)N[C@@H](CCSC)C(=O)N[C@@H](CCC(=O)O)C(=O)N1CCC[C@H]1C(N)=O)C(C)C
- Activity (HeLa [1]): Active
- Activity [2]: inactive
- Kapp [3]: 5.8 µM and 3.4 µM
- Activity [4]: Active
- Activity [5]: Agonist
- Activity (HeLa [6]): Active
- Activity (HeLa [7]): Active

Compound: CSCC[C@H](NC(=O)[C@H](CS)NC(=O)[C@H](CS)NC(=O)[C@@H](NC(=O)[C@H](Cc1c[nH]c2ccccc12)NC(=O)[C@@H](NC(=O)[C@H](C)NC(=O)[C@@H](NC(=O)[C@H](CCCCN)NC(=O)[C@@H](NC(=O)[C@H](C)NC(=O)[C@H](CC(=O)O)NC(=O)[C@H](CC(=O)O)NC(=O)[C@H](C)NC(=O)[C@@H](NC(=O)[C@H](Cc1c[nH]c2ccccc12)NC(=O)[C@H](CCC(=O)O)NC(=O)[C@H](CS)NC(=O)[C@H](CS)NC(=O)[C@H](CC(N)=O)NC(=O)[C@H](CC(C)C)NC(=O)[C@H](Cc1ccccc1)NC(C)=O)[C@@H](C)O)[C@@H](C)O)[C@@H](C)O)[C@@H](C)O)[C@@H](C)O)C(=O)N[C@@H](CCC(=O)O)C(=O)N1CCC[C@H]1C(N)=O (Ac-FLNCCEWTADDATKTATWTCCMEP-NH2)
- Kapp [8]: 38 µM and 13 µM
- Activity [9]: inactive

Compound: CC[C@H](C)[C@H](NC(=O)[C@H](CC(C)C)NC(=O)[C@H](CC(=O)O)NC(=O)[C@H](CCC(=O)O)NC(=O)[C@@H](NC(=O)[C@@H]1CCCN1C(=O)[C@H](C)NC(=O)[C@H](CC(=O)O)NC(=O)[C@H](CC(=O)O)NC(=O)CNC(=O)[C@@H]1CCCN1C(=O)[C@H](Cc1ccc(O)cc1)NC(=O)[C@@H](NC(=O)[C@@H]1CCCN1C(=O)[C@H](CCC(N)=O)NC(=O)[C@H](CO)NC(=O)[C@@H]1CCCN1C(=O)[C@H](CS)NC(=O)[C@H](CS)NC(=O)[C@H](CC(N)=O)NC(=O)[C@H](CC(C)C)NC(=O)[C@H](Cc1ccccc1)NC(C)=O)[C@H](C)O)C(C)C)C(=O)N[C@@H](CCCNC(=N)N)C(=O)N1CCC[C@H]1C(=O)N[C@@H](Cc1ccc(O)cc1)C(=O)N[C@@H](CC(=O)O)C(=O)N[C@@H](CC(N)=O)C(=O)N[C@@H](CC(C)C)C(=O)N[C@@H](CCC(N)=O)C(=O)N[C@@H](CCC(N)=O)C(=O)N1CCC[C@H]1C(=O)N[C@@H](CC(C)C)C(=O)N[C@@H](CC(N)=O)C(=O)N[C@H](C(=O)N[C@@H](CS)C(=O)N[C@@H](CS)C(=O)N[C@@H](CCSC)C(=O)N[C@@H](CCC(=O)O)C(=O)N1CCC[C@H]1C(N)=O)C(C)C
- Kapp [10]: 65 µM and 72 µM
- Activity [11]: inactive

Compound: CC[C@H](C)[C@H](NC(=O)[C@H](CCCNC(=N)N)NC(=O)[C@H](Cc1c[nH]c2ccccc12)NC(C)=O)C(=O)N[C@@H](C)C(=O)N[C@@H](CCCNC(=N)N)C(=O)N[C@@H](CC(C)C)C(=O)N[C@@H](CCC(=O)O)C(=O)N[C@@H](CCC(=O)O)C(=O)N[C@@H](CCCCN)C(=O)N[C@H](C(=O)N[C@@H](CCCCN)C(=O)N[C@H](C(=O)N[C@@H](CC(C)C)C(=O)N[C@@H](CCCCN)C(=O)N[C@@H](C)C(=O)N[C@@H](CCC(N)=O)C(=O)N[C@@H](CC(N)=O)C(=O)N[C@@H](CO)C(=O)N[C@@H](CCC(=O)O)C(=O)N1CCC[C@H]1C(=O)N[C@@H](C)C(=O)N[C@@H](CO)C(=O)N[C@H](C(=O)N[C@@H](C)C(=O)N[C@@H](CC(N)=O)C(=O)N[C@@H](CCSC)C(=O)N[C@@H](CC(C)C)C(=O)N[C@@H](CCCNC(=N)N)C(=O)N[C@@H](CCC(=O)O)C(=O)N[C@@H](CCC(N)=O)C(=O)N[C@H](C(=O)N[C@@H](C)C(=O)N[C@@H](CCC(N)=O)C(=O)N[C@@H](CC(C)C)C(=O)N[C@@H](CCCCN)C(=O)N[C@@H](CCC(N)=O)C(=O)N[C@@H](CCCCN)C(=O)N[C@H](C(=O)N[C@@H](CS)C(=O)N[C@@H](CS)C(N)=O)C(C)C)C(C)C)[C@@H](C)O)[C@@H](C)O)C(C)C (Ac-WRIARLEEKVKTLKAQNSEPASTANMLREQVAQLKQKVCC-NH2)
- Kapp [12]: > 111 µM
- Activity [13]: inactive

Compound: CC[C@H](C)[C@H](NC(=O)[C@H](CC(C)C)NC(=O)[C@H](CC(=O)O)NC(=O)[C@H](CCC(=O)O)NC(=O)[C@@H](NC(=O)[C@@H]1CCCN1C(=O)[C@H](C)NC(=O)[C@H](CC(=O)O)NC(=O)[C@H](CC(=O)O)NC(=O)CNC(=O)[C@@H]1CCCN1C(=O)[C@H](Cc1ccc(O)cc1)NC(=O)[C@@H](NC(=O)[C@@H]1CCCN1C(=O)[C@H](CCC(N)=O)NC(=O)[C@H](CO)NC(=O)[C@@H]1CCCN1C(=O)[C@H](CS)NC(=O)[C@H](CS)NC(=O)[C@H](CC(N)=O)NC(=O)[C@H](CC(C)C)NC(=O)[C@H](Cc1ccccc1)NC(C)=O)[C@H](C)O)C(C)C)C(=O)N[C@@H](CCCNC(=N)N)C(=O)N1CCC[C@H]1C(=O)N[C@@H](Cc1ccc(O)cc1)C(=O)N[C@@H](CC(=O)O)C(=O)N[C@@H](CC(N)=O)C(=O)N[C@@H](CC(C)C)C(=O)N[C@@H](CCC(N)=O)C(=O)N[C@@H](CCC(N)=O)C(=O)N[C@@H](Cc1ccc(O)cc1)C(=O)N[C@@H](CC(C)C)C(=O)N[C@@H](CC(N)=O)C(=O)N[C@H](C(=O)N[C@@H](CS)C(=O)N[C@@H](CS)C(=O)N[C@@H](CCSC)C(=O)N[C@@H](CCC(=O)O)C(=O)N1CCC[C@H]1C(N)=O)C(C)C
- Activity (HeLa [14]): Active
- Activity [15]: inactive
- Activity (HeLa [16]): Active
- Activity (HeLa [17]): inactive
- Kapp [18]: 27 µM and 22 µM

Compound: CSCC[C@H](NC(=O)[C@H](CS)NC(=O)[C@H](CS)NC(=O)[C@@H](NC(=O)[C@H](Cc1c[nH]c2ccccc12)NC(=O)[C@@H](NC(=O)[C@H](Cc1c[nH]c2ccccc12)NC(=O)[C@@H](NC(=O)[C@H](CCCCN)NC(=O)[C@@H](NC(=O)[C@H](C)NC(=O)[C@H](CC(=O)O)NC(=O)[C@H](CC(=O)O)NC(=O)[C@H](Cc1c[nH]c2ccccc12)NC(=O)[C@@H](NC(=O)[C@H](Cc1c[nH]c2ccccc12)NC(=O)[C@H](CCC(=O)O)NC(=O)[C@H](CS)NC(=O)[C@H](CS)NC(=O)[C@H](CC(N)=O)NC(=O)[C@H](CC(C)C)NC(=O)[C@H](Cc1ccccc1)NC(C)=O)[C@@H](C)O)[C@@H](C)O)[C@@H](C)O)[C@@H](C)O)[C@@H](C)O)C(=O)N[C@@H](CCC(=O)O)C(=O)N1CCC[C@H]1C(N)=O (Ac-FLNCCEWTWDDATKTWTWTCCMEP-NH2)
- Activity [19]: Active
- Activity [20]: inactive
- Activity [21]: Active
- Kapp [22]: 0.62 µM and 0.38 µM
